Sampled rows, rich in hits. Any-hit rate of the full collection: about 2.1%.
IEC-6 tox: cytotoxicity in IEC-6 intestinal epithelial cells, primary screen, cytotoxicity control for KLF5 inhibitor project, cell-based, luminescence; IEC-6 cytotoxicity, luminescence viability; AID 1825, 2009; inhibition, % at 5 µM; 290,000 compounds, 0.78% hits; in the data active means inhibition above about 22%;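 further: 0% = plate median of test compound wells and 100% = cytotoxic reference compound wells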
BaF3 tox: parental Ba/F3 cell viability inhibition, counter-screen for JAK2V617F inhibitor project, murine pro-B, CellTiter-Glo luminescence; CellTiter-Glo ATP luminescence; inhibition, % at 5.6 µM; 220,000 compounds, 1.1% hits; AID 1486, 2009;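 active means inhibition above a per-campaign cutoff, the mean inhibition of all tested compounds plus 3 SD, cut at about 27% in these data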;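 further: 0% = DMSO wells and 100% = JAK Inhibitor I control wells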
MT stabilizer: microtubule stabilizers in HeLa cells, primary screen, imaging, high-content imaging | % tubulin-high responders, % at 10 µM | 200,000 compounds, 0.83% hits | HeLa tubulin immunostaining HCS, 24 h; share of cells brighter than vehicle mean+2SD | AID 2205, 2009;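 active means plate Z-score above 3 for both tubulin-high and condensed-nucleus cell shares, with cell loss under 80%, at 10 µM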;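 further: anti alpha tubulin signal scored within the nucleus-defined area of each cell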
bCat nuc transl: modulators of beta-catenin nuclear translocation, primary screen, imaging, HeLa cells, immunofluorescence, high-content; nuclear translocation activity, % at 5 µM; 190,000 compounds, 0.3% hits; AID 1665, 2009;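 active means nuclear translocation activity above 50% at 5 µM, with a well cell count of 50 or more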;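 further: per-cell ratio of nuclear to cytoplasmic median beta-catenin stain intensity; plate controls were DMSO negative control for no effect and GSK-3 inhibitor IX positive control for full effect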
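Test system: human HeLa cell line; Doses: 5 µM primary, 0.02–20 µM confirmation; Incubation: 24 h compound exposure, 37°C; Detection: beta-catenin immunofluorescence imaging with DAPI; Read-out: beta-catenin nuclear/cytoplasmic ratio, % activation.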
Ba/F3 V617F tox: reduced viability of JAK2V617F-dependent Ba/F3 cells, primary screen, JAK2V617F inhibitor project, cell-based, Ba/F3 EpoR-JAK2V617F, luminescence. ATP luminescence. inhibition, % at 5.6 µM. 220,000 compounds, 1.1% hits. AID 1446, 2008;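 active means inhibition above the campaign mean plus 3 SD over all tested compounds, cut at about 24% in these data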;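 further: cytokine-independent growth of Ba/F3 cells driven by EpoR plus mutant JAK2; 0% = DMSO-treated cells and 100% = JAK inhibitor I control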
KLF5 inhibitor: KLF5 expression inhibitors, primary screen, DLD-1 cells, luminescence. 290,000 compounds, 0.23% hits. AID 1700, 2009. DLD-1 KLF5 promoter-luciferase reporter. inhibition, % at 5 µM;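 active means inhibition above a per-plate limit of that plate's mean compound inhibition plus 3 SD, cut at about 60% in these data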;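 further: 0% = DMSO wells and 100% = LY294002 at 200 µM; higher means less KLF5 promoter-driven luciferase light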
* marks the source's active call; other numbers are inactive results; nt = not tested or not shown.

SMILES	IEC-6 tox	BaF3 tox	MT stabilizer	bCat nuc transl	Ba/F3 V617F tox	KLF5 inhibitor
COc1ccc(C#Cc2ccc3c(=O)c4ccccc4n(C)c3c2)cc1	0.5	nt	nt	nt	nt	-13.5
OC(CNCCc1ccc(Cl)cc1)COCc1ccco1 (centres undefined)	-4.4	93.6*	3.1	nt	-0.9	-40.7
Cc1onc(-c2ccccc2Cl)c1C(=O)N1CCN(Cc2ccc3c(c2)OCO3)CC1	-5.2	4.1	1.3	-0.5	-2.5	-15.4
COc1ccccc1CNC(=O)C1CCN(S(=O)(=O)c2ccc3c(c2)OCCCO3)CC1	-5.8	7.4	5.2	-0.7	0.0	-25.8
CCOc1ccc(-c2nnn(CC(=O)NCc3ccco3)n2)cc1OCC	-2.7	5.8	4.1	-4.6	-0.8	-44.4
CC(C)c1ccc(/C=N/NC(=O)c2cccc(Cl)c2)cc1	-2.8	1.0	22.7*	nt	-0.2	-63.5
Cc1ccccc1-c1nc(CN2CCC(C(=O)NCCCN3CCCC3)CC2)c(C)o1	-0.1	8.1	2.4	0.4	2.0	19.4
CCOc1cc(C)nc(N2CCN(C3CCCCC3)CC2)n1	-1.9	-1.5	1.5	-2.3	1.0	-15.6
CCc1ccc(NC(=O)CCNS(=O)(=O)c2cccc3nsnc23)cc1	1.8	61.5*	1.0	1.9	5.1	-13.5
Cc1c(Cl)cccc1NC(=O)CN(C1CCCCC1)S(C)(=O)=O	-3.7	nt	nt	nt	nt	-9.8
O=C1c2cccc3cc([N+](=O)[O-])cc(c23)C(=O)N1c1ccccc1O	5.1	29.4*	4.3	1.0	13.8	-0.6
COc1ccc(Nc2nc(N3CCCCC3)c3ccccc3n2)cc1	5.4	35.0*	1.9	0.7	7.0	-5.4
COCCCNC(=S)Nc1c(C)cc(C)cc1C	-5.0	1.6	nt	1.1	-6.3	-17.8
Nc1ncc(Br)cc1S(=O)(=O)NCCc1ccccc1	-6.6	nt	nt	nt	nt	-21.4
COc1cccc(-c2csc(N3CCN(C(=S)Nc4ccccc4)CC3)n2)c1	5.4	10.3	2.1	-2.4	1.8	-16.3
CCc1ccc2nc(NC(=O)c3cc(C)on3)sc2c1	19.6	25.9	38.1*	36.3	19.0	-63.5
O=C(/C=C/c1cccnc1)/C=C/c1cccnc1	49.1*	102.8*	nt	6.8	94.7*	5.2
CC[N+]1=C(C)C(C)(C)c2cc(C)ccc21	12.9	72.2*	6.2	3.9	64.5*	-78.6
C=CCNS(=O)(=O)c1ccc2c(c1)n(C)c(=O)n2C	4.2	0.5	2.3	-2.1	-2.0	-33.2
CC(=O)N1CCN(c2ccc(NC(=O)c3ccc4c(c3)OCO4)cc2)CC1	-1.1	1.6	2.2	-0.7	-2.6	-12.7
CCN(CC)c1ccc(/C=N/NC(=O)c2ccco2)cc1	8.9	10.2	20.1*	nt	5.7	-63.5
Cn1c(N=Nc2ccccc2)nc2ccccc21	38.3*	31.3*	2.4	9.5	31.2*	-190.1
Clc1cc(Br)ccc1OCCOCCN1CCOCC1	-0.6	3.0	4.1	111.5*	-0.2	-27.9
N/C(=N\OC(=O)CCCc1ccccc1)c1ccccc1Cl	6.1	nt	nt	nt	nt	-20.4
Cc1ccc(S(=O)(=O)N2c3ccccc3CC2C)cc1 (centres undefined)	6.0	9.7	13.0*	43.6	6.5	-32.9
CCOCCn1c(N2CCN(c3ccccc3)CC2)nc2c1c(=O)[nH]c(=O)n2C	-2.5	53.6*	3.4	-1.2	17.5	-19.7
